Assay [1] addresses T1, Drosophila melanogaster HhC (Drosophila melanogaster, UniProt Q02936).
T1 sequence (Q02936 258-471 limits assumed): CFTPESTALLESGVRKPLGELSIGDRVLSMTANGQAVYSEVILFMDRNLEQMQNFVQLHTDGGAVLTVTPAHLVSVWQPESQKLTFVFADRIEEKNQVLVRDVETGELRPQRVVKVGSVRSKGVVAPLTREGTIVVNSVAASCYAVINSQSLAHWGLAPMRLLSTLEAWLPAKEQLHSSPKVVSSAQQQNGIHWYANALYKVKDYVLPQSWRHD
The assay can be described thus: Cholesterolysis kinetics. The class given is biochemical. The conditions noted are these: C−H−Y.

Assay [2] addresses T1, Drosophila melanogaster HhC. The conditions noted are these: read-out: KM as HhC substrate; cited from earlier work.
In assay [3] the target is T2, HhC (Drosophila melanogaster, UniProt Q02936).
T2 sequence (Q02936 258-471 limits assumed): T1 sequence (Q02936 258-471 limits assumed)
The class given is binding. The conditions noted are these: HhC 5 μM, tSP 10 μM, competitor 200 μM. Summed up:
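HhC at 5 μM with diazirine-bearing sterol probe tSP and 50 μM azide-linked fluorophore. Saturating cholesterol or test compound added as competitor. UV photolysis. Labeling read by SDS-PAGE with fluorescent gel imaging. Coomassie stain for total HhC.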

Assay [4] concerns the target T2, HhC. The assay can be described thus: MS/MS mapping of tSP binding site on HhC/tSP adduct. The conditions noted are these: product form of HhC, preliminary MS/MS.

Where two headings read alike, the source gives them in different places.

Consider `CC(C)CCC[C@@H](C)[C@H]1CC[C@H]2[C@@H]3CC=C4C[C@@H](O)CC[C@]4(C)[C@H]3CC[C@]12C` [cholesterol], for which the “kmax as HhC substrate” value in assay [1] (no inhibitor) stood at 0.0019 s⁻¹. Further, the Km in assay [2] is 1.5 µM. The “effect on active-site photolabeling of HhC by tSP” value on HhC [3] is on record as “competitively blocks”.
Turning to `C#CCCCCOC(=O)CC[C@@H](C)[C@H]1CCC2C3CC4(N=N4)[C@H]4C[C@@H](O)CC[C@]4(C)C3CC[C@@]21C` (stereo partly shown) [tSP], the “difference in kmax/KM compared with cholesterol” value in assay [1] is reported as < 2 fold. Further, the “kmax as HhC substrate” value in assay [1] (no inhibitor) was found to be 0.0042 s⁻¹. Further, in assay [1] (read-out: KM as HhC substrate, no inhibitor), the Km is 6.8 µM. Moreover, the “site of probe attachment on HhC” value on HhC [4] is “EQLHSSPK (HhC residues 174−181)”.

Values taken from article PMC9382716 (Biochemistry, 2021).
